Laboratory results published in ChEMBL document CHEMBL4706580, “4-Amino-1,2,4-triazole-3-thione-derived Schiff bases as metallo-β-lactamase inhibitors” (Eur J Med Chem, 2020).
Calls of active or inactive are those of the source. The calls are words filed in the database; no cut-off is given here.

Key:
[1] = Binding affinity to beta-lactamase VIM-2 expressed in Escherichia coli BL21(DE3) assessed as association constant at 25 degC by isothermal titration calorimetry
In short: (§1)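 VIM-2 (19 μM) in 10 mM HEPES-NaOH, 0.15 M NaCl, 50 μM ZnSO4, pH 7.5, DMSO matched to ligand (1-2% final). One 0.5 μl then 19 × 2 μl injections of compound (200-400 μM), 150 s apart, 25 °C. Buffer dilution heats subtracted; nonlinear least-squares fit for n, Ka, ΔH; compound concentration adjusted in fitting so n ≈ 1.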

[2] = Binding affinity to beta-lactamase VIM-2 expressed in Escherichia coli BL21(DE3) assessed as dissociation constant at 25 degC by isothermal titration calorimetry; in short: as §1
[3] = Binding affinity to beta-lactamase VIM-2 expressed in Escherichia coli BL21(DE3) assessed as change in entropy at 25 degC by isothermal titration calorimetry; in short: as §1
[4] = Inhibition of beta-lactamase VIM-2 (unknown origin) expressed in Escherichia coli LZ2310 assessed as potentiation of cefoxitin antibacterial activity by measuring cefoxitin induced diameter of inhibition zone at 320 uM incubated for 18 hrs by disk diffusion method (reference value: 14 mm)
In short: (§2)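 Efflux-deficient E. coli LZ2310 (NorE, MdfA, AcrA knocked out) carrying pLB-II with the cloned MBL gene. Mueller-Hinton, CLSI disk diffusion; antibiotic disks (30 µg cefoxitin for VIM-2, 10 µg ampicillin for VIM-4, 30 µg ceftazidime for NDM-1/IMP-1) loaded with inhibitor in DMSO (≤15 µL). Zone diameter after 18 h, 35 ± 1 °C; DMSO and 220 µg EDTA controls. Triplicate.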

[5] = Binding affinity to beta-lactamase VIM-2 expressed in Escherichia coli BL21(DE3) assessed as Gibbs free energy at 25 degC by isothermal titration calorimetry; in short: as §1
[6] = Binding affinity to beta-lactamase VIM-2 expressed in Escherichia coli BL21(DE3) assessed as change in enthalpy at 25 degC by isothermal titration calorimetry; in short: as §1
[7] = Inhibition of beta-lactamase CphA (unknown origin) expressed in Escherichia coli BL21(DE3) using imipenem as substrate by measuring substrate hydrolysis by spectrophotometric analysis
In short: (§3)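 Enzyme 0.2–0.8 nM in 15 mM cacodylate pH 6.5, no added zinc, pre-incubated 30 min at 21 °C with inhibitor (100 μM screen). Imipenem substrate added from 10 mM stock; hydrolysis at 300 nm, 30 °C. Residual activity vs three uninhibited samples; Ki (1–100 μM inhibitor) by Hanes linearization, competitive model. Triplicate.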

[8] = Inhibition of beta-lactamase IMP-1 (unknown origin) expressed in Escherichia coli BL21(DE3) using imipenem as substrate by measuring substrate hydrolysis by spectrophotometric analysis
In short: (§4)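 Purified enzyme (overproduced in E. coli BL21(DE3), pET-9a; ion-exchange and gel filtration), 1-70 nM final. Reporter substrate 150 μM imipenem, read at 300 nm, 30 °C, 50 mM HEPES pH 7.5. Single-point screen at 100 or 200 μM; Ki from v0/vi vs [I] (0.5–1,000 μM final) assuming competitive inhibition, or Dixon plot. Triplicate.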

[9] = Inhibition of beta-lactamase VIM-2 (unknown origin) expressed in Escherichia coli XL-1 assessed as potentiation of cefoxitin antibacterial activity by measuring cefoxitin induced diameter of inhibition zone at 320 uM incubated for 18 hrs by disk diffusion method (reference value: 8 mm)
In short: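 Wild-type efflux E. coli XL-1 Blue transformed with pLB-II-VIM-2. Mueller-Hinton disk diffusion per CLSI, 30 µg cefoxitin disks loaded with inhibitor dissolved in DMSO (≤15 µL). Growth-inhibition zone measured after 18 h at 35 ± 1 °C; DMSO negative and 220 µg EDTA positive controls. Triplicate.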

[10] = Inhibition of beta-lactamase NDM1 (unknown origin) expressed in Escherichia coli BL21(DE3) using cefotaxime/nitrocefin as substrate by measuring substrate hydrolysis by spectrophotometric analysis
In short: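 His-tagged enzyme from E. coli BL21(DE3) pET-15b, affinity-purified, 1-70 nM final. Reporter substrate 120 μM cefotaxime (260 nm) or 100 μM nitrocefin (482 nm), 30 °C, 50 mM HEPES pH 7.5. Inhibitor 0.5–1,000 μM final; competitive Ki from v0/vi vs [I] slope or Dixon plot. Triplicate.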

[11] = Inhibition of beta-lactamase VIM2 (unknown origin) expressed in Escherichia coli BL21(DE3) using imipenem as substrate by measuring substrate hydrolysis by spectrophotometric analysis; in short: as §4
[12] = Inhibition of beta-lactamase VIM4 (unknown origin) expressed in Escherichia coli BL21(DE3) using imipenem as substrate by measuring substrate hydrolysis by spectrophotometric analysis; in short: as §4
[13] = Inhibition of beta-lactamase L1 (unknown origin) expressed in Escherichia coli BL21(DE3) using nitrocefin as substrate by measuring substrate hydrolysis preincubated for 30 mins by spectrophotometric analysis
In short: (§5)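 Enzyme 0.2–0.8 nM in 25 mM HEPES pH 7.5 with 50 μM ZnCl2 final, pre-incubated 30 min at 21 °C with inhibitor (100 μM screen). Nitrocefin 100 μM final, read at 482 nm, 30 °C. Residual activity vs three uninhibited samples; Ki (1–100 μM inhibitor) from Hanes linearization, competitive model. Triplicate.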

[14] = Inhibition of beta-lactamase IMP-1 (unknown origin) expressed in Escherichia coli LZ2310 assessed as potentiation of ceftazidime antibacterial activity by measuring ceftazidime induced diameter of inhibition zone at 320 uM incubated for 18 hrs by disk diffusion method (reference value: 9 mm); in short: as §2
[15] = Inhibition of beta-lactamase IMP-1 (unknown origin) expressed in Escherichia coli BL21(DE3) using imipenem as substrate by measuring substrate hydrolysis at 200 uM by spectrophotometric analysis; in short: as §4
[16] = Inhibition of beta-lactamase IMP-1 (unknown origin) expressed in Escherichia coli BL21(DE3) using imipenem as substrate by measuring substrate hydrolysis at 100 uM by spectrophotometric analysis; in short: as §4
[17] = Inhibition of beta-lactamase NDM-1 (unknown origin) expressed in Escherichia coli LZ2310 assessed as potentiation of ceftazidime antibacterial activity by measuring ceftazidime induced diameter of inhibition zone at 80 uM incubated for 18 hrs by disk diffusion method (reference value: 15 mm); in short: as §2
[18] = Inhibition of beta-lactamase VIM2 (unknown origin) expressed in Escherichia coli BL21(DE3) using imipenem as substrate by measuring substrate hydrolysis at 100 uM by spectrophotometric analysis; in short: as §4
[19] = Inhibition of beta-lactamase L1 (unknown origin) expressed in Escherichia coli BL21(DE3) using nitrocefin as substrate by measuring substrate hydrolysis at 100 uM preincubated for 30 mins by spectrophotometric analysis; in short: as §5
[20] = Inhibition of beta-lactamase VIM2 (unknown origin) expressed in Escherichia coli BL21(DE3) using imipenem as substrate by measuring substrate hydrolysis at 200 uM by spectrophotometric analysis; in short: as §4
[21] = Inhibition of beta-lactamase VIM-2 (unknown origin) expressed in Escherichia coli LZ2310 assessed as potentiation of cefoxitin antibacterial activity by measuring cefoxitin induced diameter of inhibition zone at 40 uM incubated for 18 hrs by disk diffusion method (reference value: 14 mm); in short: as §2
[22] = Inhibition of beta-lactamase CphA (unknown origin) expressed in Escherichia coli BL21(DE3) using imipenem as substrate by measuring substrate hydrolysis at 100 uM by spectrophotometric analysis; in short: as §3
[23] = Inhibition of beta-lactamase NDM-1 (unknown origin) expressed in Escherichia coli LZ2310 assessed as potentiation of ceftazidime antibacterial activity by measuring ceftazidime induced diameter of inhibition zone at 40 uM incubated for 18 hrs by disk diffusion method (reference value: 15 mm); in short: as §2
[24] = Inhibition of beta-lactamase IMP-1 (unknown origin) expressed in Escherichia coli LZ2310 assessed as potentiation of ceftazidime antibacterial activity by measuring ceftazidime induced diameter of inhibition zone at 40 uM incubated for 18 hrs by disk diffusion method (reference value: 9 mm); in short: as §2
[25] = Inhibition of beta-lactamase CphA (unknown origin) expressed in Escherichia coli BL21(DE3) using imipenem as substrate by measuring substrate hydrolysis at 200 uM by spectrophotometric analysis
[26] = biological target: Hydroxyacylglutathione hydrolase (Homo sapiens); test: Inhibition of human Glyoxalase II expressed in Escherichia coli BL21 (DE3)
[27] = Inhibition of beta-lactamase VIM4 (unknown origin) expressed in Escherichia coli BL21(DE3) using imipenem as substrate by measuring substrate hydrolysis at 100 uM by spectrophotometric analysis; in short: as §4
[28] = tested on: Escherichia coli; test: Synergistic antibacterial activity against NDM-1 producing Escherichia coli assessed as MIC of imipenem at 32 ug/ml by broth microdilution method; format: functional; details: dose 32 µg/ml
[29] = tested on: Escherichia coli; test: Synergistic antibacterial activity against NDM-1 producing Escherichia coli assessed as MIC of meropenem at 32 ug/ml by broth microdilution method; format: functional; details: dose 32 µg/ml
[30] = tested on: Escherichia coli; test: Synergistic antibacterial activity against NDM-1 producing Escherichia coli assessed as MIC of ceftazidime at 32 ug/ml by broth microdilution method; format: functional; details: dose 32 µg/ml
[31] = tested on: Escherichia coli; test: Synergistic antibacterial activity against NDM-1 producing Escherichia coli assessed ass MIC of ceftazidime/avibactam at 32 ug/ml by broth microdilution method; format: functional; details: dose 32 µg/ml
In short: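 MIC of ceftazidime-avibactam (avibactam fixed at 4 µg/mL) by CLSI broth microdilution in Mueller-Hinton broth. Used the NDM-1-producing multidrug-resistant E. coli clinical isolate SI-001M at 5 × 10⁴ CFU/well, with and without inhibitor at a fixed 32 µg/ml. No colistin added. Triplicate determinations.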

[32] = tested on: Escherichia coli; test: Antibacterial activity against NDM-1 producing Escherichia coli in presence of colistin by broth microdilution method.; format: functional
[33] = Inhibition of beta-lactamase L1 (unknown origin) expressed in Escherichia coli BL21(DE3) using nitrocefin as substrate by measuring substrate hydrolysis at 200 uM preincubated for 30 mins by spectrophotometric analysis
[34] = Inhibition of beta-lactamase VIM4 (unknown origin) expressed in Escherichia coli BL21(DE3) using imipenem as substrate by measuring substrate hydrolysis at 200 uM by spectrophotometric analysis; in short: as §4

Row | SMILES | Ka [1] | Kd [2] [nM] | -TdeltaS [3] [kcal/mol] | deltaG [5] [kcal/mol] | deltaH [6] [kcal/mol] | Ki [8] [µM] | Ki [10] [µM] | Ki [11] [nM] | Ki [12] [nM] | Ki [13] [nM] | inhibition zone (IZ) [17] [mm] | inhibition [18] | inhibition [19] | inhibition [20] | IC50 [26] [µM] | further results
1 | O=C(O)c1ccccc1/C=N/n1c(-c2cccc(-c3ccccc3)c2)n[nH]c1=S | 1.5 10^7/M | 68 | 2.6 | -9.8 | -7.2 | 17.7 | 4.2 | 200 | 40 | 600 | – | – | – | – | – | inhibition zone (IZ) [4]: 15 mm; Ki [7]: 4 µM; inhibition zone (IZ) [9]: 9 mm; inhibition zone (IZ) [14]: 9 mm
2 | O=C(O)c1ccccc1/C=N/n1c(-c2ccc(Cl)cc2)n[nH]c1=S | – | – | – | – | – | – | 7.6 | – | 7000 | – | 15 | inactive | 60% | inactive | – | inhibition [15]: inactive; inhibition [16]: inactive
3 | O=C(O)c1ccccc1/C=N/n1c(-c2ccc3ccccc3c2)n[nH]c1=S | 1.4 10^6/M | 713 | 5.1 | -8.4 | -3.3 | 10.6 | 2.3 | 700 | 400 | 4620 | – | – | – | – | 13.2 | inhibition zone (IZ) [21]: 15 mm; inhibition [22]: inactive; inhibition zone (IZ) [23]: 15 mm; inhibition zone (IZ) [24]: 9 mm; inhibition [25]: inactive
4 | S=c1[nH]nc(-c2cccc(-c3ccccc3)c2)n1/N=C/c1ccc(OCc2ccccc2)cc1 | – | – | – | – | – | 9 | 1.8 | – | – | – | 15 | inactive | inactive | inactive | 23.4 | inhibition [27]: inactive; MIC [28]: 8 µg/mL; MIC [29]: 64 µg/mL; MIC [30]: > 256 µg/mL; MIC [31]: > 256 µg/mL; MIC [32]: > 256 µg/mL; inhibition [33]: inactive; inhibition [34]: inactive
